Among the data in ChEMBL document CHEMBL5705899 (Biochem J, 2014) are Activity, inhibition and IC50 values, retold here.

Each structure is given as a SMILES string. Active and inactive are the calls of the source. No cut-off for these calls is given here.

The IC50 is the concentration needed to halve the response being measured.

Test [1] concerns the target Casein kinase I isoform gamma-2 (Homo sapiens) (UniProt P78368). As to the kind of experiment: Inhibition of recombinant human N-terminal GST-tagged CK1g2 (1 to 415 residues) expressed in Escherichia coli assessed as remaining activity at 1 uM using RRKDLHDDEEDEAMSITA as substrate incubated for 30 mins in presence of [gamma-33P]ATP by filter binding method relative to control.

The target of test [2] is Serine/threonine-protein kinase 3 (Homo sapiens) (UniProt Q13188). As to the kind of experiment: Inhibition of recombinant human N-terminal GST-tagged MST2 (2 to 491 residues) expressed in baculovirus infected Sf21 cells assessed as remaining activity at 1 uM using MBP as substrate incubated for 30 mins in presence of [gamma-33P]ATP by filter binding method relative to control.

Test [3] addresses Serine/threonine-protein kinase 24 (Homo sapiens) (UniProt Q9Y6E0). As to the kind of experiment: Inhibition of recombinant human N-terminal GST-tagged MST3 (1 to 431 residues) expressed in baculovirus infected Sf21 cells assessed as remaining activity at 1 uM using MBP as substrate incubated for 30 mins in presence of [gamma-33P]ATP by filter binding method relative to control.

Test [4] concerns the target Calcium/calmodulin-dependent protein kinase type 1 (Homo sapiens) (UniProt Q14012). As to the kind of experiment: Inhibition of recombinant human N-terminal GST-tagged CAMK1alpha (2 to 369 residues) expressed in Escherichia coli assessed as remaining activity at 1 uM using YLRRRLSDSNF as substrate incubated for 30 mins in presence of [gamma-33P]ATP by filter binding method relative to control.

The subject of test [5] is Ribosomal protein S6 kinase beta-1 (Homo sapiens), P23443 [T412E]. In words: Inhibition of recombinant human His6-tagged S6K1 T412E mutant (1 to 421 residues) expressed in baculovirus infected sf21 cells assessed as remaining activity at 1 uM using KKRNRTLTVas substrate incubated for 30 mins in presence of [gamma-33P]ATP by filter binding method relative to control.
The target of test [6] is Vascular endothelial growth factor receptor 1 (Homo sapiens) (UniProt P17948). In words: Inhibition of recombinant human N-terminal GST-tagged VEGFR1 (784 to 1338 residues) expressed in baculovirus infected Sf21 cells assessed as remaining activity at 1 uM using KKKSPGEYVNIEFG as substrate incubated for 30 mins in presence of [gamma-33P]ATP by filter binding method relative to control.

For test [7], the target named is Insulin receptor-related protein (Homo sapiens) (UniProt P14616). In words: Inhibition of recombinant human N-terminal His6-tagged IRR (944 to 1236 residues) expressed in baculovirus infected Sf21 cells assessed as remaining activity at 1 uM using MBP as substrate incubated for 30 mins in presence of [gamma-33P]ATP by filter binding method relative to control.
For test [8], the system named is Serine/threonine-protein kinase Sgk1 (Homo sapiens), O00141 [S422D]. The conditions noted are these: Sf21, dose 1.0 µM, time 30.0 min.
Test [9] concerns the target Ephrin type-A receptor 2 (Homo sapiens) (UniProt P29317). As to the kind of experiment: Inhibition of recombinant human N-terminal GST-tagged EPHA2 (591 to 976 residues) expressed in Escherichia coli assessed as remaining activity at 1 uM using Poly (Glu,Tyr) as substrate incubated for 30 mins in presence of [gamma-33P]ATP by filter binding method relative to control.

In test [10] the target is Serine/threonine-protein kinase ULK1 (Homo sapiens) (UniProt O75385). As to the kind of experiment: Inhibition of recombinant human ULK1 (2 to 1050 residues) expressed in baculovirus infected Sf21 cells assessed as remaining activity at 1 uM using MBP as substrate incubated for 30 mins in presence of [gamma-33P]ATP by filter binding method relative to control.
In test [11] the target is Tyrosine-protein kinase Lyn (Homo sapiens) (UniProt P07948). In words: Inhibition of human LYN at 1 uM using polyEY as substrate in presence of 33P-ATP by ProQinase assay.
Test [12] concerns the target Focal adhesion kinase 1 (Homo sapiens) (UniProt Q05397). In words: Inhibition of human FAK (2 to 1052 residues) at 1 uM using polyEY as substrate in presence of 33P-ATP by ProQinase assay.
Test [13] deals with Muscle, skeletal receptor tyrosine-protein kinase (Homo sapiens) (UniProt O15146). In words: Inhibition of human MUSK at 1 uM using poly(Ala,Glu,Lys,Tyr) as substrate in presence of 33P-ATP by ProQinase assay.
Test [14] concerns the target Mitogen-activated protein kinase kinase kinase kinase 2 (Homo sapiens) (UniProt Q12851). In words: Inhibition of human MAP4K2 at 1 uM using 3xChocktide-PKC as substrate in presence of 33P-ATP by ProQinase assay.
In test [15] the target is Protein kinase C theta type (Homo sapiens) (UniProt Q04759). As to the kind of experiment: Inhibition of human PKCtheta at 1 uM using 3xChocktide-PKC as substrate in presence of 33P-ATP by ProQinase assay.
For test [16], the target named is Serine/threonine-protein kinase D1 (Homo sapiens) (UniProt Q15139). In words: Inhibition of human PKCmu at 1 uM using RBER-CHKtide as substrate in presence of 33P-ATP by ProQinase assay.
Test [17] addresses Leucine-rich repeat serine/threonine-protein kinase 2 (Homo sapiens) (UniProt Q5S007). As to the kind of experiment: Inhibition of human LRRK2 at 1 uM using RBER-GSK3 as substrate in presence of 33P-ATP by ProQinase assay.
In test [18] the target is Ribosomal protein S6 kinase alpha-4 (Homo sapiens) (UniProt O75676). In words: Inhibition of human RPS6KA4 at 1 uM using RBER-CHKtide as substrate in presence of 33P-ATP by ProQinase assay.
In test [19] the target is Inhibitor of nuclear factor kappa-B kinase subunit alpha (Homo sapiens) (UniProt O15111). As to the kind of experiment: Inhibition of human IKKalpha at 1 uM using RBER-CHKtide as substrate in presence of 33P-ATP by ProQinase assay.
Test [20] concerns the target Casein kinase I isoform delta (Homo sapiens) (UniProt P48730). As to the kind of experiment: Inhibition of human CK1delta at 1 uM using casein as substrate in presence of 33P-ATP by ProQinase assay.
Test [21] has as its target Dual specificity protein kinase CLK2 (Homo sapiens) (UniProt P49760). As to the kind of experiment: Inhibition of human CLK2 at 1 uM using RBER-GSK3 as substrate in presence of 33P-ATP by ProQinase assay.
Test [22] concerns the target T1, Phosphatidylinositol 4-phosphate 5-kinase type-1 gamma (Homo sapiens, UniProt O60331). As to the kind of experiment: Inhibition of PIP5K1C (unknown origin) using D-myo-PIP as substrate incubated for 45 mins by ADP-Glo assay. An outline of the steps:
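Substrates were 14 μM PtdIns 4-phosphate and 20 μM ATP, with inhibitor at varying concentrations. Reactions ran 45 min at ambient temperature, then luminescence detection was done as for the PI4K assays.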

Test [23] addresses T1, Phosphatidylinositol 4-phosphate 5-kinase type-1 gamma. In words: Inhibition of human PIP5K1C using PI/PS as substrate by ADP-Glo assay.

T1 sequence (O60331 whole entry): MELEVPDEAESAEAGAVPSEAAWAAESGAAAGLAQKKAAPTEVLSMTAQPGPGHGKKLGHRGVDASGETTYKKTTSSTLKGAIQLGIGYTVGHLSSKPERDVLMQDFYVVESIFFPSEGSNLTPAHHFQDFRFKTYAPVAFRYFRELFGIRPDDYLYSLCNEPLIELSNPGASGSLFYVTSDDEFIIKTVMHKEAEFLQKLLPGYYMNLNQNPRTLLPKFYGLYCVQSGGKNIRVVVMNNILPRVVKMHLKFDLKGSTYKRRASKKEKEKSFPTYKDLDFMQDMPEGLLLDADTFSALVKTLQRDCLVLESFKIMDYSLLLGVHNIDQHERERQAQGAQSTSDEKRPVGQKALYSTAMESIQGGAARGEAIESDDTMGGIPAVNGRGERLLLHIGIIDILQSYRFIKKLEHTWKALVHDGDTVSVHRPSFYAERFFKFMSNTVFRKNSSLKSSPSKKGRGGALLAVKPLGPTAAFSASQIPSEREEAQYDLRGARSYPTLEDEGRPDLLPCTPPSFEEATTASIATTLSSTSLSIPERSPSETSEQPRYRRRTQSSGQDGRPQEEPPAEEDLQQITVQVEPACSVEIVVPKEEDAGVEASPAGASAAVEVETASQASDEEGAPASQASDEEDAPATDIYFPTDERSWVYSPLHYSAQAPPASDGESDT
Chain of Serine/threonine-protein kinase 24 (Homo sapiens) (Q9Y6E0 whole entry, looked up, the tested form may be a part): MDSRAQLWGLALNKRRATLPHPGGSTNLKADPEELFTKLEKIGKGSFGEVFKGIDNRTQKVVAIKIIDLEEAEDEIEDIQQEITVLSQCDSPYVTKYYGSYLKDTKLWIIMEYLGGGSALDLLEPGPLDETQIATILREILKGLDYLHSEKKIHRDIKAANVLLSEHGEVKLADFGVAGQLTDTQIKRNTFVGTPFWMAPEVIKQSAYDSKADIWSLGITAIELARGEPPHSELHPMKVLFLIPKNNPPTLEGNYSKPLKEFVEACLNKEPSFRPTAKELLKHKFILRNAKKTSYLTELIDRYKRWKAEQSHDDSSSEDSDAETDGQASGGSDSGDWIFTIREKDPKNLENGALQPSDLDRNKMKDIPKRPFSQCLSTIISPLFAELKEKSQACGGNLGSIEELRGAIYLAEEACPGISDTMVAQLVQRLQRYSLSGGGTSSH
Chain of Mitogen-activated protein kinase kinase kinase kinase 2 (Homo sapiens) (Q12851 whole entry): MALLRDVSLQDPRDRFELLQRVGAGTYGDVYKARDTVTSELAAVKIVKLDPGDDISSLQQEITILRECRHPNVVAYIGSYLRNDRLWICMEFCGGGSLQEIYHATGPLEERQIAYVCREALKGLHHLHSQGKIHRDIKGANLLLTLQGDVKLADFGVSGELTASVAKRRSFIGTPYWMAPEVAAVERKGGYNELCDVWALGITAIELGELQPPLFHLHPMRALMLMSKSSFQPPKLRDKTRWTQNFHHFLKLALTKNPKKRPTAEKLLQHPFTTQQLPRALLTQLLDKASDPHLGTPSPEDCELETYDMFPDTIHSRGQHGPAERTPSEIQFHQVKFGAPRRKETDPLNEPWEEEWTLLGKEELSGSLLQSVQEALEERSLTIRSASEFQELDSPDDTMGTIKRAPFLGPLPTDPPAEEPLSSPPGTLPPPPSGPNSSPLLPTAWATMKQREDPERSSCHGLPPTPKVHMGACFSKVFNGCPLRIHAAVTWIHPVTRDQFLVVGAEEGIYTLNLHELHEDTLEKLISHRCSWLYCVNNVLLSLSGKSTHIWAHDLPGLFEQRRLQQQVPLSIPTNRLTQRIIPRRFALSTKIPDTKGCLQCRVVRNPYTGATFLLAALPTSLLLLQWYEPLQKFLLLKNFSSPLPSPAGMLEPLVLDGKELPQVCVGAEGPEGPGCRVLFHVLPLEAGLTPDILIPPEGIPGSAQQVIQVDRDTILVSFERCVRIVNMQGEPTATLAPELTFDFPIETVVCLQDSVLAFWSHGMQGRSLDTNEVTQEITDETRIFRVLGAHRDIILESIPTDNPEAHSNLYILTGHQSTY
Chain of Insulin receptor-related protein (Homo sapiens) (P14616 27-742 limits assumed): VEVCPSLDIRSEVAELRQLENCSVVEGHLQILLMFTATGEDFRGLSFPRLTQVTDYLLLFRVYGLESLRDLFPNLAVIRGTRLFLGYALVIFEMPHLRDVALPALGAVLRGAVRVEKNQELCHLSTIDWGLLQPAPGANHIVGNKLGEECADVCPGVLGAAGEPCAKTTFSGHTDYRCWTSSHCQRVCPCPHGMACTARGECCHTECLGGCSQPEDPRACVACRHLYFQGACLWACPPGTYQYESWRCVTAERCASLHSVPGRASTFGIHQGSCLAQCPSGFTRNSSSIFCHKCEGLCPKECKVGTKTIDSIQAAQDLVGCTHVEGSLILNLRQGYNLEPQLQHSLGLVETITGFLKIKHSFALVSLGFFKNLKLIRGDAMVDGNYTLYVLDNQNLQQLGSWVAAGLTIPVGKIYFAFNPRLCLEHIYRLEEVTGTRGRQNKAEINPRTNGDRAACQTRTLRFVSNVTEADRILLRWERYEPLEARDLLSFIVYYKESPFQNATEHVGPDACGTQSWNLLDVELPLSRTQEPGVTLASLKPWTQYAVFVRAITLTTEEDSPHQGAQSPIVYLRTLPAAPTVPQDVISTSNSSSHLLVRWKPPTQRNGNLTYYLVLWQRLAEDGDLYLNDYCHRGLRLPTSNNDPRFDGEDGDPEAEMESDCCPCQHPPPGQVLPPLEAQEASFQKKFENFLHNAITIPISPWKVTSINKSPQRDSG
Chain of Insulin receptor-related protein (Homo sapiens) (P14616 747-1297 limits assumed): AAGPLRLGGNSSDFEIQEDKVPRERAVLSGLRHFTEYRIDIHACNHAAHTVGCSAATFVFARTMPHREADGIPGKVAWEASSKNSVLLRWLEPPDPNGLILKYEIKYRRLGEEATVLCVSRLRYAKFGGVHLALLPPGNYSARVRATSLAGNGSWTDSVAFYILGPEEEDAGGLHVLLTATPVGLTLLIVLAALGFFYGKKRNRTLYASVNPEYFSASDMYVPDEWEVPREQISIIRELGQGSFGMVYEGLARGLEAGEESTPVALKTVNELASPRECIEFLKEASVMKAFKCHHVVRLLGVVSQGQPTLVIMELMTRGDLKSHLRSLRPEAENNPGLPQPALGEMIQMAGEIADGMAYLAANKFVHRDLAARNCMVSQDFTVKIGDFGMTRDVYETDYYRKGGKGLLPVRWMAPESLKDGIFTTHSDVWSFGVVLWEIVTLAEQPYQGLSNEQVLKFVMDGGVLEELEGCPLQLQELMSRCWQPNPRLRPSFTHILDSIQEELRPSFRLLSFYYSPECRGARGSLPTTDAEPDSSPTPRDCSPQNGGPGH
Chain of Casein kinase I isoform delta (Homo sapiens) (P48730 whole entry, looked up, canonical isoform): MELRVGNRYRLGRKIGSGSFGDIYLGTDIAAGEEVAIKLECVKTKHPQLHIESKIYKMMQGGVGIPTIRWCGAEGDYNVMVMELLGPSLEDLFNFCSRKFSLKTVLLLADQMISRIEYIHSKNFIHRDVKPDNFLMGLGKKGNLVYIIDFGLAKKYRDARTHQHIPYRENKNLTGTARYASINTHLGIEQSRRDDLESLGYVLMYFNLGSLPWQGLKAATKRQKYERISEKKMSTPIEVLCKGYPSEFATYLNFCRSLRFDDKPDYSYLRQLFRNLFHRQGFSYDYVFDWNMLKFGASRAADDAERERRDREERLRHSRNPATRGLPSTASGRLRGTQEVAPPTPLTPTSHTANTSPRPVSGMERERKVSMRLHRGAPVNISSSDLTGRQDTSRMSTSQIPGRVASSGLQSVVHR
Chain of Focal adhesion kinase 1 (Homo sapiens) (Q05397 2-1052 limits assumed): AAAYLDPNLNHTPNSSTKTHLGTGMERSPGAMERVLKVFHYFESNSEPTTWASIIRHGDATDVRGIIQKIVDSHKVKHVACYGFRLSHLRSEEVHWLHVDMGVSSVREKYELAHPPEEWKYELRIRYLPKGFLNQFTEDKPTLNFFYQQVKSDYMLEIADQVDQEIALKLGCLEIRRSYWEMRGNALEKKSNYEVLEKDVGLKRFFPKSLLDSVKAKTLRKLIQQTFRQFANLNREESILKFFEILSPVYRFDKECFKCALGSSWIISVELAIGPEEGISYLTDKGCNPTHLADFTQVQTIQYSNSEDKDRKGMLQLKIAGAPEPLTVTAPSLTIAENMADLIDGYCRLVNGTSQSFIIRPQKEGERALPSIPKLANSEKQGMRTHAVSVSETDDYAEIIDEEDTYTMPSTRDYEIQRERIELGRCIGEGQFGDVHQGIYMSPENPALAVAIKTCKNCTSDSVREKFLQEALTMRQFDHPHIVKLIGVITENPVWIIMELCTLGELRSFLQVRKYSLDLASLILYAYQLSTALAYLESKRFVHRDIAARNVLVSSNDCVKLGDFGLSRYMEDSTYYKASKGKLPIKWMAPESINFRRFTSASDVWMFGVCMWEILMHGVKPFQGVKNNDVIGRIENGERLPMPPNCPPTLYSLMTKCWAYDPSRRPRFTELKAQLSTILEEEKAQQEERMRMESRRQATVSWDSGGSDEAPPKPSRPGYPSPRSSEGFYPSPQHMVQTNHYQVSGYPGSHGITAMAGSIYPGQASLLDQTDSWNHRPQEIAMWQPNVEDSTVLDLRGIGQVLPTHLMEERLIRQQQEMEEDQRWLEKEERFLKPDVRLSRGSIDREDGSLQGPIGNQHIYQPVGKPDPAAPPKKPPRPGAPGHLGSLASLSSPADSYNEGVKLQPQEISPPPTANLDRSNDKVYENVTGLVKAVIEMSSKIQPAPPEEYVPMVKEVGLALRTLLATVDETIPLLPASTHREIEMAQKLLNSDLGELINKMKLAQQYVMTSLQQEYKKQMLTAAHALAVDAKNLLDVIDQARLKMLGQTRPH
Chain of Calcium/calmodulin-dependent protein kinase type 1 (Homo sapiens) (Q14012 whole entry, looked up, the tested form may be a part): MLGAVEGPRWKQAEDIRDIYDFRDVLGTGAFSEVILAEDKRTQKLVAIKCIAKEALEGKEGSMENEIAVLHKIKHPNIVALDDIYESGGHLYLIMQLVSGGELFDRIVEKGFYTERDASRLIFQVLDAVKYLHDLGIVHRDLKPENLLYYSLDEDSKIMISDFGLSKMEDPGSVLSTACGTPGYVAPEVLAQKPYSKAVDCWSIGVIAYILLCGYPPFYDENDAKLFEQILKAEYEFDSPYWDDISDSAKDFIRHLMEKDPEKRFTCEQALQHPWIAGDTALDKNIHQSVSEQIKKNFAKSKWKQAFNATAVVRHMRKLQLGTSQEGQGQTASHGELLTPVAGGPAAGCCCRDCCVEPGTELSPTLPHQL

For the compound `CC(C)(O)CNc1ncc(-c2ccnc(Nc3ccnc(Cl)c3)n2)c(CC2CC2)n1`, the Activity in [1] is 122%; in test [2], 120%; in test [3] it was 118%; in test [4], 116%; in test [5] it was 116%; in [6], 113%. For the same compound, the Activity in test [7] was 113%; in [8], 108%; in test [9] it was 101%; in [10] it was 98%. Besides, the inhibition result in test [11], in test [12], in test [13], in [14], in [15] and in [16] was “inactive” throughout. Besides, the inhibition result in test [17], in [18], in [19], in test [20] and in [21] was “inactive” each time. Moreover, the IC50 in [22] was 382 nM; in test [23] it was 3.37 µM.
